SENP8 block-1: inhibitors of human SENP8 protease. recombinant SENP8, Nedd8 substrate fluorescence. inhibition, % at 20 µM. actives 0.64% (n = 360,000). AID 602440; in the data active means inhibition mostly above about 40%, no sharp cut-off; inactive means mostly below about 27%
HSP90 refold inh: HSP90 refolding inhibition in rabbit reticulocyte lysate. actives 0.91% (n = 290,000). inhibition, % at 5.6 µM. luciferase refolding luminescence, 3 h. AID 1789;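 active means inhibition above the screen-wide mean plus 3 SD, computed separately per campaign, cut at about 16% in these data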;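 further: inhibitors lower the luminescence because luciferase stays unfolded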
SENP7 block: inhibitors of human SENP7 protease | actives 1.5% (n = 330,000) | Q9BQF6 | recombinant SENP7, Z-RLRGG-aminoluciferin luminescence, 40 min | inhibition, % at 5 µM;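 active means inhibition above about 50% at the single test dose, limit read from the data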
SENP8 block-2: SENP8 protease inhibition; AID 2540; purified SENP8, Z-RLRGG-aminoluciferin cleavage, luminescence; actives 1.2% (n = 330,000); Q96LD8; inhibition, % at 10 µM; in the data active means inhibition above about 50%
SENP6 inh: SENP6 protease inhibition | AID 2599 | Q9GZR1 | inhibition, % at 10 µM | Recombinant SENP6 catalytic domain, aminoluciferin luminescence | actives 1.8% (n = 330,000);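 active means inhibition above about 50% at the single tested dose, limit read from the data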
Target sequence (Q9GZR1 628-1112 limits assumed): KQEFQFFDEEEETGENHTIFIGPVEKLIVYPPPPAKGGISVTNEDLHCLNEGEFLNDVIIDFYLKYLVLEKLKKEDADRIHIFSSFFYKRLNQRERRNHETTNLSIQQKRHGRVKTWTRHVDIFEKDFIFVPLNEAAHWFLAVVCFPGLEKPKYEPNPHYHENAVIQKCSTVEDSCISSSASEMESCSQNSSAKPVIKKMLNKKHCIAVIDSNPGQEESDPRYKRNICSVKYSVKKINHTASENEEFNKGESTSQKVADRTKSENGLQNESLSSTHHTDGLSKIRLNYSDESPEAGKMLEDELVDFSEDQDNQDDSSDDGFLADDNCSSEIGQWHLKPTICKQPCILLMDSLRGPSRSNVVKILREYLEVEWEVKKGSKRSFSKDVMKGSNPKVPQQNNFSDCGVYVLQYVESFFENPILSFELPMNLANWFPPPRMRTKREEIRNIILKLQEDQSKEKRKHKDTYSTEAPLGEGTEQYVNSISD
SENP1 inh: SENP1 (human) catalytic domain inhibition. Q9P0U3. recombinant SENP1 catalytic domain, CyPet-SUMO1-YPet FRET cleavage. inhibition, % at 10 µM. actives 0.21% (n = 360,000). AID 624204;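 active means inhibition at least 30% at 10 µM, raw YFP signal under a set limit, fluorescence ratio 0.5 to 1.5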
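Test system: human SENP1 catalytic domain; medium: Tris pH 8 buffer plus EDTA, NaCl, BME, BSA, NP40, catalase; incubation: 50 min reaction at room temperature; technique: FRET, CFP and YFP emission; controls: no-enzyme low control and enzyme-plus-DMSO high control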
SENP8 confirm: human SENP8 inhibition, confirmed. Recombinant SENP8, Z-RLRGG-aminoluciferin luminescence, 60 min. shares compounds with SENP7 block. actives 40% (n = 6,200). AID 488912. inhibition, % at 12.5 µM;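 active means mean inhibition across replicates above about 50%, limit read from the data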
SENP6 confirm: human SENP6 inhibition, confirmed; shares compounds with SENP7 block; recombinant SENP6, Z-RLRGG-aminoluciferin luminescence; inhibition, % at 12.5 µM; actives 58% (n = 6,200); AID 488915
SENP7 confirm: confirmation of human SENP7 protease inhibitors; shares compounds with SENP7 block; inhibition, % at 12.5 µM; actives 69% (n = 6,200); recombinant SENP7, Z-RLRGG-aminoluciferin luminescence, 40 min
Casp3 SENP sel: inhibits human caspase-3 in SENP selectivity test. shares compounds with SENP7 block. purified caspase-3, Z-DEVD-aminoluciferin luminescence, 60 min. inhibition, % at 12.5 µM. actives 60% (n = 6,200). AID 488918;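 active means mean inhibition above about 50%, limit read from the data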
Target sequence (P42574 28-227 limits assumed): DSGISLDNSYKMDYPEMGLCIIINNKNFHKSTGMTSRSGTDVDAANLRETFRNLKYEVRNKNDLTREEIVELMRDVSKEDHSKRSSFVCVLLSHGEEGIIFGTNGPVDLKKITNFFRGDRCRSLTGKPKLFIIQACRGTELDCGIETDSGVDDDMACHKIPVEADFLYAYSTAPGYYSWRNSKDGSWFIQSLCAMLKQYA
Luc interf: luminescence interference (SENP counter-screen); shares compounds with SENP7 block; Pre-incubated SENP8/Z-RLRGG-aminoluciferin, luciferase luminescence interference; inhibition, % at 12.5 µM; actives 39% (n = 6,200);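 active means mean inhibition above about 50% when retested at one dose, limit read from the data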
Hits are given with their value; . = inactive; / = not tested or not shown. Sampled rows, rich in hits. Any-hit rate of the full collection: about 2.9%.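 How the source made its calls, unless noted: active means mean inhibition above about 50% in the one-dose retest (limit read from the data); inactive means the rest.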

SMILES | SENP8 block-1 | HSP90 refold inh | SENP7 block | SENP8 block-2 | SENP6 inh | SENP1 inh | SENP8 confirm | SENP6 confirm | SENP7 confirm | Casp3 SENP sel | Luc interf
Brc1c(-c2ccccc2)nc2n1Cc1ccccc1-2 | . | . | . | 51 | 75 | . | . | 65 | 72 | . | .
Cc1c(/C=C/C(=O)c2ccccc2O)cnn1C | . | . | 67.0 | . | 63.1 | . | . | 55.3 | 81.1 | . | .
Cc1occc1C(=O)Nc1ccc(Br)cc1F | . | . | . | . | 56 | . | . | . | 73 | 63 | .
Cc1cc(C(=O)Nc2ccc3c(c2)OCCO3)c2ccccc2n1 | . | . | . | . | . | . | / | / | / | / | /
CCN(CC)c1ccc2cc(C(=O)c3cccs3)c(=O)oc2c1 | . | / | / | / | / | . | / | / | / | / | /
COCCn1c(N)c(C(=O)NCc2cccs2)c2nc3ccccc3nc21 | . | . | 64 | 87 | 84 | . | . | . | . | . | .
O=C(Nc1ccc2c(c1)OCCO2)c1cccc(Cl)c1 | . | . | 85 | 77 | 87 | . | . | 86 | 97 | 85 | 86
Cc1cccc(Nc2nc(-c3ccc(F)cc3)cs2)n1 | . | . | 85 | 84 | 96 | . | . | 81 | 97 | 56 | .
C/C(=N\NC(=O)c1nn(C)c(C)c1Br)c1ccc(NC(=O)c2ccoc2C)cc1 | . | . | 60 | . | . | . | . | . | . | . | .
O=C(Nc1ccccc1)N1CC=C(c2ccc(F)cc2)CC1 | . | . | . | . | 51.5 | . | . | . | 58.8 | . | .
O=C(CCS(=O)(=O)CCN1CCOCC1)NCNC(=O)CCS(=O)(=O)CCN1CCOCC1 | . | . | . | . | . | . | / | / | / | / | /
O=[N+]([O-])c1ccc(-c2nc3ccc([N+](=O)[O-])cc3[nH]2)cc1 | . | . | 76 | 68 | 85 | . | . | . | 58 | . | 50
COC(=O)c1sccc1S(=O)(=O)NCc1ccc(S(N)(=O)=O)cc1 | . | . | . | . | . | . | / | / | / | / | /
COc1cccc(Cn2c(N)c(C#N)c3nc4ccccc4nc32)c1OC | . | . | . | . | 85 | . | . | . | . | . | .
COc1ccc(-c2csc(C)n2)cc1OC | . | . | . | . | . | . | / | / | / | / | /
O=C(/C=C/c1cn(CC(O)CN2CCCCC2)c2ccccc12)c1ccccc1 (stereo not given) | . | . | / | / | / | . | / | / | / | / | /
CCCCOCCCNC(=O)CN1C(=O)c2ccccc2C1=O | . | . | 88 | . | . | . | . | . | . | . | .
CCCN(CCO)C1CCN(CCc2ccccc2)CC1 | . | . | . | . | . | . | / | / | / | / | /
COC(=O)c1cc2c(-c3ccccc3)cc3ccccn3c-2c1C(=O)OC | . | . | . | . | . | . | / | / | / | / | /
c1ccc2c(c1)oc1c(Nc3ccc4c(c3)OCO4)ncnc12 | . | . | 58.8 | . | . | . | . | . | . | . | .
COc1ccc(NC(=O)CN(C)C(=O)CCCc2nc3ccccc3c(=O)[nH]2)cc1 | . | / | . | . | . | . | / | / | / | / | /
O=C(O)c1ccc(C=C(c2nc3ccccc3s2)c2nc3ccccc3s2)cc1 | . | . | . | . | . | . | / | / | / | / | /
O=C(c1ccco1)n1c(=S)nc2ccccn21 | . | . | . | . | . | . | / | / | / | / | /
O=C(Nc1nc2c(F)cccc2s1)c1ccc([N+](=O)[O-])o1 | . | . | . | . | 70.6 | . | . | . | . | . | .
N/C(=N\OC(=O)c1ccc(F)cc1)c1ccccc1 | . | . | 98.3 | 90.5 | 96.7 | . | 95.5 | 96.4 | 101.8 | 97.3 | 94.3
SMILES | SENP8 block-1 | HSP90 refold inh | SENP7 block | SENP8 block-2 | SENP6 inh | SENP1 inh | SENP8 confirm | SENP6 confirm | SENP7 confirm | Casp3 SENP sel | Luc interf
COc1ccc(N=Cc2oc3ccc4ccccc4c3c2O)cc1 | . | . | . | . | . | . | / | / | / | / | /
CCOC(=O)c1ccc(N/C=C/C(=O)c2ccccc2)cc1 | . | . | 95 | 84 | 93 | . | . | 57 | . | 67 | .
COc1cccc(-c2cc(C(=O)N3CCCCCC3)no2)c1 | . | . | . | . | 67 | . | 62 | 61 | 85 | 62 | .
CCCOc1ccc(C(=O)Nc2cccnc2)cc1 | . | . | 68.8 | . | 69.8 | . | 53.8 | 51.5 | 85.7 | 82.7 | 68.6
Cc1nc(SCc2nc3ccc(C(=O)c4ccccc4)cc3[nH]2)c2oc3ccccc3c2n1 | . | / | . | . | . | . | / | / | / | / | /
CCO/C=C1/C(=O)N(c2ccccc2OC)C(=O)c2ccccc21 | . | . | . | . | . | . | / | / | / | / | /
CC(=O)Nc1ccc(-c2ccnc3c2CC(C(=O)NCCC(F)(F)F)O3)cc1 (stereo not given) | . | / | / | / | / | . | / | / | / | / | /
CC(=O)NC(c1cccc(F)c1)c1nc(-c2cc(F)cc(Cl)c2)cs1 (stereo not given) | . | / | / | / | / | . | / | / | / | / | /
Cc1ccc(Nc2nc(-c3sc(NC(=O)c4ccco4)nc3C)cs2)cc1 | . | . | . | . | . | . | / | / | / | / | /
COc1ccc(C(=O)N[C@H](C(=O)NC2CCCCC2)C(C)C)cc1 | . | / | . | . | . | . | / | / | / | / | /
Cc1[nH][nH]c(=O)c1N=Nc1ccccc1Cl | . | . | . | . | . | . | / | / | / | / | /
O=c1[nH]c(/C=C/c2cccc3ccccc23)nc2ccccc12 | . | . | . | . | . | . | / | / | / | / | /
c1ccc2[nH]c(-c3ccncc3)nc2c1 | . | . | . | . | . | . | / | / | / | / | /
O=C(c1ccc(Cl)cc1)c1cnc(-c2ccc(Cl)cc2)s1 | . | . | . | . | . | . | / | / | / | / | /
COc1ccc(OC)c(S(=O)(=O)Nc2cc3c4c(c2)C(C)C(=O)N4CCC3)c1 (stereo not given) | . | / | . | . | . | . | / | / | / | / | /
O=c1c2c3c(sc2nc(N2CCNCC2)n1CCc1ccccc1)CCCCC3 | . | . | . | . | . | . | / | / | / | / | /
COc1ccc2c(=O)c(-c3ccccc3)coc2c1 | . | . | 80 | 75 | 79 | . | . | 73 | 93 | 84 | .
CC(C)Oc1ccc(NC(=O)Oc2ccccc2)cc1 | . | . | . | 79.9 | 88.0 | . | . | 100.0 | 103.4 | 98.4 | 93.5
Cc1ccc(/C(N)=N/OC(=O)c2ccc(F)cc2)cc1 | . | . | 60.8 | . | . | . | . | . | 69.1 | 62.2 | .
O=C(Nc1cccnc1)c1cc(-c2cccs2)on1 | . | . | 84 | 51 | 74 | . | . | . | 80 | 79 | .
Cc1occc1C(=O)Nc1ccc2c(c1)OCCO2 | . | . | 84 | 73 | 89 | . | . | 78 | 95 | 90 | 76
